Test results: PMC4806563 (Nature chemistry, 2016)

Columns and labels:
[1] = test system: DyLight649-conjugated donkey anti-human IgG antibody; test: NHS glycan array, binding of secondary antibody; conditions: NHS slide
PGTs 141–144 = test: Glycan microarray on ACG slide, PGTs 141–144 binding; parameters: species or system human; conditions: panel of glycans I–XI on ACG slide
In short: (§1)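 Glycans I–XI carry a phosphonic acid tail and immobilize spontaneously and covalently on an aluminium oxide-coated glass (ACG) slide. Glycan concentration sets density and spacing. The printed array is incubated with antibody, then with a secondary antibody, and read by fluorescence. Surface dissociation constants (K_D surf) for glycan–antibody binding are derived from the signals.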

PG16 [2] = test: Glycan microarray on ACG slide, PG16 binding; parameters: species or system human; conditions: ACG surface, 100 μM printed, serial dilution experiment
In short: as §1

PG16 [3] = test: Glycan microarray on NHS-activated glass slide, PG16 binding; parameters: species or system human; conditions: glycans printed at 100 μM

Man4GlcAc2 [glycan 5]
fluorescent signal from non-specific binding of secondary antibody [1]: strong fluorescent signal

CC(=O)N[C@H]1[C@H](O[C@H]2[C@H](O)[C@@H](NC(C)=O)C(O)O[C@@H]2CO)O[C@H](CO)[C@@H](O[C@@H]2O[C@H](CO[C@H]3O[C@H](CO[C@H]4O[C@H](CO)[C@@H](O)[C@H](O)[C@@H]4O[C@H]4O[C@H](CO)[C@@H](O)[C@H](O)[C@@H]4O)[C@@H](O)[C@H](O[C@H]4O[C@H](CO)[C@@H](O)[C@H](O)[C@@H]4O[C@H]4O[C@H](CO)[C@@H](O)[C@H](O)[C@@H]4O)[C@@H]3O)[C@@H](O)[C@H](O[C@H]3O[C@H](CO)[C@@H](O)[C@H](O)[C@@H]3O[C@H]3O[C@H](CO)[C@@H](O)[C@H](O)[C@@H]3O[C@H]3O[C@H](CO)[C@@H](O)[C@H](O)[C@@H]3O)[C@@H]2O)[C@@H]1O (stereo partly shown) [Man9GlcNAc2]
PGTs 141–144 binding (PGTs 141–144): significant decrease in the affinity

Man5GlcNAc2 [IV]
PG16 binding (PG16 [2]): unable to detect
PG16 binding (PG16 [3]): could not observe binding
